Consider seven molecules from ChEMBL document CHEMBL1123481, “Structure-activity relationships of (arylalkyl)imidazole anticonvulsants: comparison of the (fluorenylalkyl)imidazoles with nafimidone and denzimol” (J Med Chem, 1986).

SMILES strings stand for the structures. Active and inactive are the calls of the source. No cut-off for these calls is given here. A value given as a limit tells only on which side of the number the result lay.

In data set [1] the test system is Mus musculus. As to the kind of experiment: Compound was tested for effective dose in mice by pentylenetetrazole assay (administered subcutaneously); Ca 400. Format: functional. The following applies: sc. The gist of the method: (§1)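 Test compound was given orally to mice. At its previously determined time of peak effect, pentylenetetrazole (110 mg/kg in water, 10 mL/kg) was injected sc into the neck skin fold. Mice were watched for 15 min for presence or absence of a clonic seizure. Where protection was bell-shaped, the value is the dose giving maximum protection.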

The subject of data set [2] is Mus musculus. As to the kind of experiment: Compound was tested for effective dose in mice by horizontal screen assay (administered orally); No effect at highest dose of 200 mg/kg. The data set is classed as functional, organism-based. On the set-up: dose 200 mg/kg. The gist of the method:
(§2)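 Fasted, pre-trained male CF1 mice (20–25 g) were dosed orally across a range of doses, given as a suspension in 5% acacia/water. Each mouse was placed on a 13 cm square wire screen, and the screen was rotated 180°. The score was return to the top within 1 min. Time of peak effect was scanned at 0.5–4 h. Each compound was then retested at that time with at least 4 doses and 12 mice per dose.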

Data set [3] is filed under the species Mus musculus. Description: Compound was tested for time to peak anticonvulsant effect (TPE). Format: functional. The gist of the method: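 Time to peak effect after oral dosing in 5% acacia/water was estimated by testing mice at 0.5, 1, 2, 3 and 4 h posttreatment in the MES and horizontal screen tests.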
For data set [4], the species on record is Mus musculus. Description: Potentiation of hexobarbital-induced sleeping time in mice. Format: functional. The gist of the method: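 Groups of 10 fasted mice received compound orally at 10 mg/kg in 5% acacia/water (10 mL/kg). At the compound's time of peak effect they were given hexobarbital 100 mg/kg ip, solubilized with stoichiometric NaOH. Sleeping time, measured as loss of righting reflex, was recorded to the nearest minute. Values are mean ± SEM.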

Data set [5] relates to Mus musculus. Description: Effective dose in mice by pentylenetetrazole assay (administered subcutaneously); No effect at highest dose of 400 mg/kg. Format: functional, organism-based. On the set-up: dose 400 mg/kg. The gist of the method: as §1
In data set [6] the test system is Mus musculus. As to the kind of experiment: Compound was tested for effective dose in mice by horizontal screen assay (administered orally); Ca 550. The conditions noted are these: po. The data set is classed as functional. The gist of the method:
as §2

For data set [7], the system named is Mus musculus. As to the kind of experiment: Effective dose in mice by maximal electroshock assay, administered orally. Format: functional. The following applies: po. The gist of the method: (§3)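 Mice were dosed orally across a range of doses, given in 5% acacia/water. Time of peak effect was found by shocking at 0.5, 1, 2, 3 and 4 h. Corneal electroshock was 40 mA, 0.1 s, ac. Each compound was retested at peak time with at least four doses and 12 mice per dose. The ED50 for prevention of tonic-extensor convulsion was calculated by Litchfield–Wilcoxon; 95% confidence limits are given.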
Background: The maximal electroshock test induces tonic seizures with an electrical stimulus.

The test system of data set [8] is Mus musculus. As to the kind of experiment: Compound was tested for effective dose in mice by maximal electroshock assay (administered per orally). The conditions noted are these: po. The data set is classed as functional. The gist of the method:
as §3

Data set [9] has as its system Mus musculus. Description: Effective dose in mice by horizontal screen assay (administered orally); No effect at highest dose of 400 mg/kg. The data set is classed as functional, organism-based. Set-up: dose 400 mg/kg. The gist of the method: as §2
Data set [10] has as its target T1, GABA-A receptor; anion channel (Rattus norvegicus) (UniProt O09028+P15431+P18506+P18508+P19969+P20236+P23574+P23576+P28471+P28473+P30191+P62813+P63079+P63138+Q91ZM7+Q9ES14). Description: In vitro displacement of [3H]flunitrazepam binding to cortical membranes at 5e-5M concentration. The gist of the method:
(§4)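 Rat cortical membranes (180 μg protein) were incubated with 2 nM [3H]flunitrazepam in 50 mM Tris-HCl pH 7.4 for 40 min at 4 °C, with test compound at 5×10^-5 M, in triplicate. Samples were filtered and washed three times with ice-cold buffer. Nonspecific binding was defined with 3 μM diazepam. Results are given as % of control, mean ± SEM.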

The target in data set [11] is T1, GABA-A receptor; anion channel (Rattus norvegicus). As to the kind of experiment: In vivo displacement of [3H]flunitrazepam binding to rat cortical membranes after 20 mg/kg ip dose. Set-up: dose 20 mg/kg. The data set is classed as organism-based. The following applies: Membrane, at 20 mg/kg. The gist of the method: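 Male Sprague-Dawley rats (100 g; five per group) received saline or compound at 20 mg/kg ip. After 30 min, [3H]flunitrazepam (100 μCi/kg) was given iv via the tail vein. Rats were killed 20 min later. Cortex was homogenized in 50 mM Tris-HCl pH 7.4, and the particulate fraction was filtered and rinsed. Results are given as % of saline control, mean ± SEM.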

For data set [12], the system named is Mus musculus. Description: Effective dose in mice by pentylenetetrazole assay (administered subcutaneously). Format: functional. The following applies: sc. The gist of the method:
as §1

For data set [13], the system named is Mus musculus. Description: Compound was tested for effective dose in mice by horizontal screen assay (administered orally); No effect at highest dose of 300 mg/kg. The data set is classed as functional, organism-based. On the set-up: dose 300 mg/kg. The gist of the method:
as §2

The target of data set [14] is Gamma-aminobutyric acid receptor subunit gamma-1 (Rattus norvegicus) (UniProt P23574). As to the kind of experiment: In vitro displacement of [3H]flunitrazepam binding to rat cortical membranes at 50 uM (No effect). The data set is classed as cell membranes. The following applies: Membrane. The gist of the method: as §4
A general note: In a radioligand displacement assay an active substance lowers the binding of a labelled ligand.

Data set [15] relates to Mus musculus. Description: Compound was tested for effective dose in mice by maximal electroshock assay (administered orally); No effect at highest dose of 300 mg/kg. The data set is classed as functional, organism-based. Set-up: dose 300 mg/kg. The gist of the method:
as §3

The subject of data set [16] is Mus musculus. As to the kind of experiment: Effective dose in mice by horizontal screen assay (administered orally). Format: functional. The following applies: po. The gist of the method: as §2
Data set [17] is described as follows: Compound was tested for its toxicity in rat. The following applies: in vivo. The data set is classed as organism-based. The gist of the method: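 Female Fischer 344 rats were fasted and given a single oral gavage dose, four dose levels per compound, as a suspension in 10% aqueous acacia. Mortality was scored and the median lethal dose (LD50) was derived.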

The nature of data set [18]: Compound was tested for its toxicity in rat; Ca 4550. The data set is classed as organism-based. The conditions noted are these: in vivo.
In data set [19] the test system is Mus musculus. As to the kind of experiment: Compound was tested for effective dose in mice by pentylenetetrazole assay (administered subcutaneously); No effect at highest dose of 200 mg/kg. The data set is classed as functional, organism-based. Set-up: dose 200 mg/kg. The gist of the method:
as §1

Gamma-aminobutyric acid receptor subunit gamma-1 (Rattus norvegicus), sequence (P23574 whole entry): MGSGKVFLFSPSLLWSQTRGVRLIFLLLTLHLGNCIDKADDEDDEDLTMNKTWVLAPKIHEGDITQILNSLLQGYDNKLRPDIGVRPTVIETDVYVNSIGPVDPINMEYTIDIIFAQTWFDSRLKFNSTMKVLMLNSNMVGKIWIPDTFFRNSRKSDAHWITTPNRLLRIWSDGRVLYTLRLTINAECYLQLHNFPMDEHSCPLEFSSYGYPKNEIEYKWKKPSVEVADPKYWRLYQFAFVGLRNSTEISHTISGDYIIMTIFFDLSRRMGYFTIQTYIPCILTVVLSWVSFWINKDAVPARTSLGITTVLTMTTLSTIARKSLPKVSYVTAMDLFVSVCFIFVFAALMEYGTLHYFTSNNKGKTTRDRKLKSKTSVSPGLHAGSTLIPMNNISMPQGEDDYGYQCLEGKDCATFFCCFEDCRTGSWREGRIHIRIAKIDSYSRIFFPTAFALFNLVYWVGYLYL

For `OC(Cn1ccnc1)c1ccc2c(c1)Cc1ccccc1-2` (stereo not drawn), the results for the ED50 in the data set on Mus musculus [1] and in the data set with Mus musculus [2] were 400 mg/kg and “No effect”, respectively. In the data set listed under Mus musculus [3], this molecule gave a TPE of 1 h. In addition, the ST in the data set filed under Mus musculus [4] is listed as 118.3 min.

On to `O=C(Cn1ccnc1)c1ccc2c(c1)CCc1ccccc1-2`, for which the ED50 (as a rule, the dose at which the effect has come halfway, by size or by number of responders) in the data set on Mus musculus [5] was “No effect”; in the data set on Mus musculus [6], 550 mg/kg; in the data set with Mus musculus [7], 60 mg/kg. Besides, the TPE in the data set filed under Mus musculus [3] stood at 2 h.

As for `CC(O)(Cn1ccnc1)c1ccc2c(c1)Cc1ccccc1-2` (stereo not drawn), the ED50 was 10 mg/kg in the data set on Mus musculus [8], “No effect” in the data set with Mus musculus [5], “No effect” in the data set on Mus musculus [9] and 10 mg/kg in the data set with Mus musculus [7]. In the data set listed under Mus musculus [3], this molecule displayed a TPE of 2 h. For the same molecule, the ST in the data set listed under Mus musculus [4] was 146.9 min.

As to `O=C(Cn1ccnc1)c1cc2ccccc2o1`, the results for the Control in data set [10] and in data set [11] were 99.1% and 142%, respectively. For the same molecule, the ED50 with Mus musculus [12] is greater than 400 mg/kg; with Mus musculus [7], 30 mg/kg. For the same molecule, the ED50 result in the data set on Mus musculus [13] is “inactive”. The same molecule registered a TPE in the data set filed under Mus musculus [3] of 1.5 h. In data set [14], the Binding result is “inactive”.

As for `c1ccc2cc(CCc3ncc[nH]3)ccc2c1`, the ED50 result with Mus musculus [15] was “No effect”. Moreover, the TPE in the data set listed under Mus musculus [3] was 1 h.

Turning to `O=C(Cn1ccnc1)c1ccc2c(c1)Cc1ccccc1-2`, the ED50 is greater than 200 mg/kg in the data set with Mus musculus [12] and greater than 1000 mg/kg with Mus musculus [16]. The same molecule came in with a TPE in the data set listed under Mus musculus [3] of 3 h. In the data set filed under Mus musculus [4], the ST stood at 73.7 min. In addition, the LD50 – broadly, the dose at which mortality reaches 50% – in data set [17] worked out at 504 mg/kg; in data set [18] it was 4550 mg/kg.

For `O=C(CCCn1ccnc1)c1ccc2c(c1)Cc1ccccc1-2`, the figures for the ED50 entry with Mus musculus [19], in the data set with Mus musculus [2] and in the data set with Mus musculus [7] were “No effect”, “No effect” and 27 mg/kg, respectively. The molecule further gave a TPE in the data set listed under Mus musculus [3] of 0.5 h.
